# An excerpt weighted towards active compounds, which were near 4.9% of everything screened.
# STAT3 act-1: increases IL-6 driven STAT3 reporter signal | U3A cells, IL-6 STAT3-luciferase reporter, luminescence; 100% = signal with IL-6 EC80 alone | activation (% of control), % at 5.6 µM | hit rate 0.91% among 190,000;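 active = activation above the screen-wide mean of compound activation plus 3 SD, cut at about 130% in these data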;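 also: 0% = background luminescence of wells with medium and substrate only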
#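 System – human U3A cells carrying STAT3-luciferase construct · Probe or stimulus – Interleukin-6, 33 ng/mL · Schedule – compound 1 h, then IL-6 6 h at 37 °C · Signal – luminescence from STAT3-driven luciferase reporter · Evaluation – percent of IL-6-only median luminescence · Benchmarks – IL-6-only high control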
# FLuc inhib CS: Photinus pyralis luciferase inhibition counter-screen; P08659; ATPLite firefly luciferase biochemical luminescence, 10 min; inhibition, % at 10 µM; hit rate 1.5% among 200,000;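 active = inhibition above about 50% when tested at 10 µM, limit read from the data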
# STAT1 blocker: reduces IFN-gamma driven STAT1 reporter signal; NIH 3T3 STAT1-luciferase reporter, luminescence; inhibition, % at 5.5 µM; hit rate 0.35% among 200,000; AID 920;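 active = inhibition above a set limit, the mean inhibition across all tested compounds plus 3 SD, cut at about 34% in these data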;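 also: 0% = IFN-gamma with DMSO and 100% = IFN-gamma with 300 µM nifuroxazide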
# STAT1 act-1: increases IFN-gamma driven STAT1 reporter signal. hit rate 2.6% among 200,000. NIH 3T3 STAT1-luciferase reporter, luminescence; 100% = IFN-gamma alone, no compound. AID 932. activation (% of control), % at 5.5 µM;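 active = activation above the screen-wide mean activation plus 3 SD, cut at about 130% in these data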;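 also: raw ratio to IFN-gamma control signal so 100% means no change and 0% no light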
# STAT3 inh: inhibitors of IL-6 induced STAT3 signaling | U3A cells, IL-6 STAT3-luciferase reporter, luminescence; host cell line lacks STAT1 | inhibition, % at 5.5 µM | hit rate 0.89% among 190,000 | AID 862;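 active = inhibition above the mean inhibition across all screened compounds plus 3 SD, cut at about 44% in these data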;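 also: 0% = DMSO only wells and 100% = 100 µM nifuroxazide control wells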
# FLuc stim CS: firefly luciferase counter-screen for stimulation assays. 200,000 tested, under 10 active. activation factor at 10 µM. ATPlite luciferase biochemical, luminescence, 10 min; 0 = ATP-free wells, 1 = DMSO control;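 active = luciferase activation factor, scaled between plate controls, of at least 2 with compound at 10 µM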
#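 Assay system – cell-free luciferase reagent · Medium – PBS-based ATP solution · Dosing – test compounds dosed from 2 mM stocks in 100% DMSO · Timing – 10 min, room temperature · Technique – light output (luminescence) · Measure – luminescence gain marking luciferase activators · Controls – No-ATP low control, compound-free enzyme-plus-ATP high control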
# STAT3 act-2: confirmation of STAT3 signaling activators; shares compounds with STAT3 act-1; potentiation (% of control), % at 5.7 µM; AID 1267; U3A STAT3-luciferase reporter, IL-6 potentiation, luminescence; U3A cells lack STAT1; 100 means same as IL-6 alone; hit rate 64% among 1,200;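 active = percent activation of the STAT3 luciferase reporter above a set limit taken from the earlier primary screen, cut at about 130% in these data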;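 also: 0% = background signal of medium plus substrate and 100% = median of IL-6 with DMSO wells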
# NFkB act STAT3ct: NF-kappaB activation in STAT3 activator counter-screen | activation (% of control), % at 5.7 µM | human cells, NF-kappaB reporter activation | shares compounds with STAT3 act-1 | hit rate 11% among 1,200; in the data active = activation above about 120%;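 also: reporter induced by TNF-alpha stimulation; 100% = median of stimulated DMSO wells and 0% = no signal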
# STAT1 act-2: counter-screen for STAT3 activators: STAT1 activation; activation (% of control), % at 5.7 µM; hit rate 13% among 1,200; shares compounds with STAT3 act-1; NIH 3T3 STAT1-luciferase reporter, IFN-gamma, luminescence;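 active = activation above the solvent-only control well mean plus 3 SD, set per screening run, cut at about 120% in these data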;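 also: 100% = IFN-gamma with DMSO median signal so 100% means no change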
# Starred values were filed as active, the others as inactive; nt = no result given.
SMILES,STAT3 act-1,FLuc inhib CS,STAT1 blocker,STAT1 act-1,STAT3 inh,FLuc stim CS,STAT3 act-2,NFkB act STAT3ct,STAT1 act-2
CC1CCCN(C(=O)c2cc3c(-c4ccc(Cl)cc4)nn(C)c3s2)C1 (stereo not given),119,-8,-1,101,-18,1.1,nt,nt,nt
Cc1sc(NC(=O)c2ccco2)c(CN2CCC(C)CC2)c1C,103,-2,0,100,3,1,nt,nt,nt
COc1cc(C=NCC2OCCc3ccccc32)cc(OC)c1 (stereo not given),101,-3,5,96,-4,1,nt,nt,nt
Cc1sc2ncn(CC(=O)N3CCCCC3)c(=O)c2c1C,97,-2,-11,108,10,1,nt,nt,nt
O=C(NC(=S)Nc1nc2c(ccc3ccccc32)s1)c1cccs1,140*,-5,0,100,-47,1,142*,100,80
C=CCSc1nnc(-c2cc3c(s2)-c2ccccc2CC3)o1,151*,-3,-15,113,-55,1,145*,109,116
O=S(=O)(Nc1nc2ccccc2nc1N1CCc2ccccc2C1)c1ccc(Cl)cc1,136*,0,-23,121,-43,1,130,110,118
Cc1nc2ccc(NC(=O)c3ccc(N4C(=O)CCC4=O)cc3)cc2s1,94,-2,6,94,10,1,nt,nt,nt
Oc1ccc(C=Nc2cccc3ncccc23)c(O)c1,106,-3,2,99,-2,1,nt,nt,nt
CCc1ccc2nc(NC(=O)Cn3cnc4ccccc4c3=O)sc2c1,104,7,-13,113,-2,0.9,nt,nt,nt
CCOc1cc(N2CCOCC2)c(OCC)cc1NC(=O)COC(=O)[C@@H]1CCCN1S(=O)(=O)c1ccccc1F,95,1,-4,103,8,1,nt,nt,nt
COC(=O)c1cc2c(s1)-c1ccccc1CC2,164*,-3,-21,120,-64,1,150*,112,126*
Cn1c2ccccc2c2ncn(CCCN3CCOCC3)c(=O)c21,140*,-3,5,95,-42,1,154*,112,108
CCOC(=O)c1c(C)[nH]c(C(=O)OCC(=O)Nc2cc(Cl)ccc2OC)c1C,148*,-3,3,97,-55,1,123,104,96
COc1ccc([N+](=O)[O-])cc1C1NN=C(c2ccccc2O)S1 (stereo not given),151*,-6,5,95,-52,1.1,142*,100,103
COC(=O)CNC(=O)COC(=O)/C=C/c1ccccc1[N+](=O)[O-],144*,-5,22,78,-35,1,140*,103,76
COC(=O)c1sccc1NC(=O)c1ccc(Br)s1,150*,-4,10,90,-50,1,146*,104,104
N/C(=N\NC(=O)c1ccc(F)cc1)c1cc2ccccc2oc1=O,146*,4,0,99,-42,1,142*,109,104
COc1ccc(C2c3[nH]c4ccccc4c3CCN2CCCn2cccn2)c(C)c1C (stereo not given),163*,-2,2,96,-67,1,163*,101,95
COc1ccccc1OCCCN1C(=O)C(=O)c2cccc(C)c21,138*,9,7,92,-41,0.9,132,104,97
Cc1cc(N(C)/N=C/c2ccccc2)nc(-c2ccccc2O)n1,93,-2,-6,103,11,1,nt,nt,nt
O=[N+]([O-])c1ccc(-c2nc(=S)c3c(o2)CCCC3)cc1,99,-6,7,93,5,1.1,nt,nt,nt
CCOC(=O)c1ccc(NC2=CC(=O)C(=O)c3ccccc32)cc1,144*,-3,0,100,-46,1,128,107,102
